# Laboratory results from ChEMBL document CHEMBL1649109, “Antiparasitic activities and toxicities of individual enantiomers of the 8-aminoquinoline 8-[(4-amino-1-methylbutyl)amino]-6-methoxy-4-methyl-5-[3,4-dichlorophenoxy]quinoline succinate” (Antimicrob Agents Chemother, 2008).
# Activity calls are given as the source filed them. No cut-off for these calls is given here.
# Tests used:
# Leishmania donovani [1] = experiment: Antileishmanial activity against Leishmania donovani HU3 infected in mouse; type: functional
# Method in brief: (§1)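 L. donovani HU3 amastigotes, 1 × 10^7 given IV to mice. From day 7 post-infection, dosed orally once daily for 5 days in 0.25% methylcellulose-10% ethanol; reference stibogluconate given SC. Mice killed at day 14 post-infection. Parasite burden counted on liver impression smears against untreated controls. ED50 from linear regression, with 95% confidence limits.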
# Leishmania donovani [2] = experiment: Antileishmanial activity against Leishmania donovani HU3 infected in mouse assessed as inhibition of parasites in liver at 5 mg/kg/day, po treated for 5 days administered 7 days postinfection measured after 14 days post-infection; type: functional; method in brief: as §1
# Canis familiaris [3] = experiment: Toxicity in Beagle dog assessed as survival at 6.4 mg/kg/day, po after 4 days; type: organism-based, Canis lupus familiaris; design: route oral; details: in vivo, 96 h
# Method in brief: (§2)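 Beagle dogs, 8-9 months old, given drug as bulk powder in gelatin capsules orally on days 1-4, at 0.0116 mmol/kg/day as base. Daily clinical observation. Methemoglobin measured by co-oximetry from jugular or cephalic blood, predose on days 1, 2 and 4, then through day 29.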
# Pneumocystis carinii [4] = experiment: Antimicrobial activity against Pneumocystis carinii infected BALB/c mouse at 1.3 mg/kg/day, po after 21 days administered 4 weeks postinfection by Giemsa staining; type: functional, organism-based
# Method in brief: (§3)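 Female BALB/c mice, 6-8 weeks, immunosuppressed with dexamethasone […] in drinking water, then inoculated transtracheally with 10^6 P. carinii. From 4 weeks post-inoculation, drug given in drinking water for 3 weeks, 10 mice/group, intake monitored. Lung impression smears stained with Giemsa or methenamine silver, read blinded. Graded 0-5 on a log scale; group mean ± SE.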
# Pneumocystis carinii [5] = experiment: Antimicrobial activity against Pneumocystis carinii infected BALB/c mouse at 0.25 mg/kg/day, po after 21 days administered 4 weeks postinfection by methenamine silver nitrate staining method; type: functional, organism-based; method in brief: as §3
# Canis familiaris [6] = experiment: Toxicity in Beagle dog assessed as survival at 6.7 mg/kg/day, po after 4 days; type: organism-based, Canis lupus familiaris; design: route oral; details: in vivo, 96 h; method in brief: as §2
# Plasmodium berghei [7] = experiment: Antimalarial activity against Plasmodium berghei KBG-173 infected in Swiss(CD-1) mouse assessed as survival at 0.25 mg/kg/day, po treated for 3 days measured on day 34; type: functional, organism-based
# Method in brief: (§4)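 CD-1 mice, 5 weeks old, male or female, groups of five, infected with 5 × 10^4 P. berghei KBG-173 parasitized erythrocytes. Drug in 0.5% hydroxyethylcellulose/0.1% Tween 80, given orally once daily on days 3, 4 and 5 post-infection. Parasitemia from blood films on day +6. Read-out also includes increase in mean survival time over controls and survivors at day +34.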
# Canis familiaris [8] = experiment: Toxicity in Beagle dog assessed as increase in methemoglobin level at 6.4 mg/kg/day, po between 7 to 11 days; type: organism-based, Canis lupus familiaris; design: route oral; details: in vivo; method in brief: as §2
# Pneumocystis carinii [9] = experiment: Antimicrobial activity against Pneumocystis carinii infected BALB/c mouse at 0.25 mg/kg/day, po after 21 days administered 4 weeks postinfection by Giemsa staining method; type: functional, organism-based; method in brief: as §3
# Leishmania donovani [10] = experiment: Antileishmanial activity against Leishmania donovani HU3 infected in mouse assessed as inhibition of parasites in liver at 10 mg/kg/day, po treated for 5 days administered 7 days postinfection measured after 14 days post-infection; type: functional; method in brief: as §1
# Plasmodium berghei [11] = experiment: Antimalarial activity against Plasmodium berghei KBG-173 infected in Swiss(CD-1) mouse assessed as survival at 1 mg/kg/day, po treated for 3 days measured on day 34; type: functional, organism-based; method in brief: as §4
# Mus musculus = experiment: Toxicity in Plasmodium berghei KBG-173 infected Swiss(CD-1) mouse at 64 mg/kg/day, po treated for 3 days; type: organism-based; design: route oral; details: in vivo, 72 h
# Method in brief: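 CD-1 mice infected with 5 × 10^4 P. berghei KBG-173 parasitized erythrocytes. Drug in 0.5% hydroxyethylcellulose/0.1% Tween 80, given orally on days 3-5 post-infection, 7 mice per dose. Blood films on day +6 and weekly to day +60. Mortality tabulated for 60 days; blood-film-negative survivors counted as cured.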
# Plasmodium berghei [12] = experiment: Antimalarial activity against Plasmodium berghei KBG-173 infected in Swiss(CD-1) mouse assessed as mean survival time at 1 mg/kg/day, po treated for 3 days; type: functional; method in brief: as §4
# Plasmodium berghei [13] = experiment: Antimalarial activity against Plasmodium berghei KBG-173 infected in Swiss(CD-1) mouse assessed as mean survival time at 0.25 mg/kg/day, po treated for 3 days; type: functional; method in brief: as §4
# Plasmodium berghei [14] = experiment: Antimalarial activity against Plasmodium berghei KBG-173 infected in Swiss(CD-1) mouse assessed as parasitemia at 0.25 mg/kg/day, po treated for 3 days measured on day 6
# Leishmania donovani [15] = experiment: Antileishmanial activity against Leishmania donovani HU3 infected in mouse assessed as inhibition of parasites in liver at 0.4 mg/kg/day, po treated for 5 days administered 7 days postinfection measured after 14 days post-infection; type: functional; method in brief: as §1
# Plasmodium berghei [16] = experiment: Antimalarial activity against Plasmodium berghei KBG-173 infected in Swiss(CD-1) mouse assessed as parasitemia at 1 mg/kg/day, po treated for 3 days measured on day 6
# Leishmania donovani [17] = experiment: Antileishmanial activity against Leishmania donovani HU3 infected in mouse assessed as inhibition of parasites in liver at 100 mg/kg/day, po treated for 5 days administered 7 days postinfection measured after 14 days; type: functional; method in brief: as §1
# Pneumocystis carinii [18] = experiment: Antimicrobial activity against Pneumocystis carinii infected BALB/c mouse at 1.3 mg/kg/day, po after 21 days administered 4 weeks postinfection by Giemsa staining method; type: functional, organism-based; method in brief: as §3
# Canis familiaris [19] = experiment: Toxicity in Beagle dog assessed as survival at 5.3 mg/kg/day, po after 4 days; type: organism-based, Canis lupus familiaris; design: route oral; details: in vivo, 96 h; method in brief: as §2
# Pneumocystis carinii [20] = experiment: Antimicrobial activity against Pneumocystis carinii infected BALB/c mouse at 0.1 mg/kg/day, po after 21 days administered 4 weeks postinfection by methenamine silver nitrate staining method; type: functional, organism-based
structure (smiles),measurement,setting,value
CCN(CC)CCCCCCNc1cc(OC)cc2c(C)ccnc12 [SITAMAQUINE],ED90,Leishmania donovani [1],4.14 mg/kg
same,ED50,"Leishmania donovani [1]; Leishmania donovani, HU3",1.55 mg/kg
COc1cc(NC(C)CCCN)c2nccc(C)c2c1Oc1ccc(Cl)c(Cl)c1.O=C(O)CCC(=O)O (racemic),inhibition in vivo at 5 mg/kg/day,Leishmania donovani [2],99.2%
same,Activity,Canis familiaris [3],Non-toxic
same,Activity,Pneumocystis carinii [4],Active
same,Activity,Pneumocystis carinii [5],Active
same,Activity,Canis familiaris [6],Non-toxic
same,Activity,Plasmodium berghei [7],Active
same,Activity,Canis familiaris [8],Toxic
same,Activity,Pneumocystis carinii [9],Active
same,inhibition in vivo at 10 mg/kg/day,Leishmania donovani [10],99.8%
same,Activity,Plasmodium berghei [11],Active
same,Activity,Mus musculus,Toxic
same,MST,Plasmodium berghei [12],10.2 days
same,MST,Plasmodium berghei [13],11.6 days
same,Activity,Plasmodium berghei [14],4.8%
same,inhibition in vivo at 0.4 mg/kg/day,Leishmania donovani [15],34.1%
same,Activity,Plasmodium berghei [16],0.1%
same,inhibition in vivo at 100 mg/kg/day,Leishmania donovani [17],99%
same,Activity,Pneumocystis carinii [18],Active
same,Activity,Canis familiaris [19],Non-toxic
same,Activity,Pneumocystis carinii [20],Active
COc1cc(C)c2c(Oc3cccc(C(F)(F)F)c3)c(OC)cc(NC(C)CCCN)c2n1 (stereo not drawn) [TAFENOQUINE],Activity,Canis familiaris [8],Toxic
